Screens: PubChem, several laboratories
Hits are enriched below; roughly 2.5% of the tested compounds scored in any of these assays.
IMP-1 inhibitor: blocks Pseudomonas aeruginosa IMP-1 metallo-beta-lactamase | purified IMP-1, nitrocefin hydrolysis, epi-absorbance fluorescence | 0.45% of 290,000 active | inhibition, % at 5.6 µM;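 active means inhibition above the mean plus 3 SD of all compounds in the same screening run, cut at about 4.5% in these data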;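 further: 0% = IMP-1 with DMSO and 100% = DMSO wells lacking enzyme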
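assay system = purified recombinant IMP-1 metallo-beta-lactamase enzyme | schedule = 15 min preincubation plus 25 min reaction at 25 °C | signal = Epi-absorbance fluorescence, 480 nm excitation, 530 nm emission | read-out basis = percent inhibition from optical density relative to buffer-blank wells | controls = IMP-1 with DMSO as 0%, enzyme-free DMSO as 100%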
m5-HT2A agonist: agonists of mouse serotonin 5-HT2A receptor (HTR2A) | P35363 | CHO-K1 mHTR2A beta-arrestin complementation, luminescence; percent of 30 µM serotonin response | activation, % at 7.6 µM | 0.66% of 360,000 active;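 active means activation above a run cutoff, the mean activation of all tested compounds plus 3 SD, cut at about 14% in these data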;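 further: 0% = plate median of compound wells and 100% = 30 µM serotonin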
VIM-2 inh: inhibitors of Pseudomonas aeruginosa VIM-2 metallo-beta-lactamase; purified VIM-2, nitrocefin hydrolysis, epi-absorbance fluorescence; 0.89% of 290,000 active; inhibition, % at 5.6 µM;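 active means inhibition above the mean of all tested compounds plus 3 SD, cutoff set per screening run, cut at about 7.5% in these data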;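 further: red hydrolysis product quenches plate fluorescence so inhibitors raise well fluorescence; 0% = enzyme with DMSO and 100% = DMSO without enzyme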
dFosB act-1: mouse delta FosB homodimer activation | P13346 | purified delta FosB, TAMRA-CDK5 oligo fluorescence polarization; percent of positive-control signal above neutral wells | activation, % at 25 µM | 0.99% of 340,000 active;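 active means mean activation above about 17%, with every replicate also reaching it, limit read from the data, passing the limit was not always enough; inconclusive means only one of the two conditions met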
Target sequence (P13346 whole entry, looked up): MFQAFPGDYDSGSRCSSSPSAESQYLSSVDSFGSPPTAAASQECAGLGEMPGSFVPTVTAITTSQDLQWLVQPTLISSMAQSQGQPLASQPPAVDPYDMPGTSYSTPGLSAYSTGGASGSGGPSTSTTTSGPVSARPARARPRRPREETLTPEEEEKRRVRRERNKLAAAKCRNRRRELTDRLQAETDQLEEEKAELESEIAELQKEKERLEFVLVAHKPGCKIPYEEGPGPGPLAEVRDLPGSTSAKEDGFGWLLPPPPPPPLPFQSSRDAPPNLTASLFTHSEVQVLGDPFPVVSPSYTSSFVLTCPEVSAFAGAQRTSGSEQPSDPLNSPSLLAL
dFosB act-2: activators of mouse delta FosB homodimer DNA binding. shares compounds with dFosB act-1. purified delta FosB, TAMRA-CDK5 oligo fluorescence polarization; normalised: neutral wells 0, positive control 100. activation, % at 24.9 µM. 2,400 tested, under 10 active. AID 588690;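 active means highest replicate activation at or above 34% and every replicate reaching that threshold; inconclusive means meets only one of the two criteria; inactive means meets neither criterion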;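 further: higher polarization means more probe DNA bound by delta FosB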
An asterisk follows results filed as active; ? = inconclusive; / = not tested or not shown.

SMILES | IMP-1 inhibitor | m5-HT2A agonist | VIM-2 inh | dFosB act-1 | dFosB act-2
C#CCN(C(=O)CC1C(=O)NCCN1C/C=C/c1ccccc1)C1CCCCC1 (stereo not drawn) | -5 | -7 | 0 | -6 | /
C=CC(=O)Nc1cccc(CN2C(=O)N(c3cc(OC)cc(OC)c3)Cc3cnc(NCCCCN(CC)CC)nc32)c1 | / | / | / | 36* | ?
O=C(Nc1ccc2c(c1)OCO2)Nc1ccc(Cl)cc1Cl | -4 | -3 | -2 | 29* | 1
CCOC(=O)CSc1nc(=O)n2cccc(C)c2n1 | -1 | 1 | 2 | -2 | /
c1ccc(Cn2c[n+](Cc3ccccc3)cn2)cc1 | -5 | 0 | -3 | 7 | /
O=C1CCNc2c(Cl)cc(Cl)cc21 | -2 | -2 | -1 | -2 | /
O=C(Cn1cnc2c(nnn2Cc2ccccc2)c1=O)Nc1ccc2c(c1)OCCO2 | -2 | 3 | 1 | 30* | 0
Cc1snc(SCC(=O)c2ccc(F)cc2)c1C#N | -2 | -4 | 0 | -12 | /
COc1ccccc1NC(=O)C(C)OC(=O)Cc1ccsc1 (stereo not drawn) | / | -4 | / | 9 | /
Cc1ccc2[nH]c(=O)c(-c3nc4cc(C)ccn4c3NCc3ccco3)cc2c1 | -3 | -1 | -2 | 32* | -5
COc1cccc(C2CC(c3ccccc3)=NN2S(=O)(=O)c2ccc(C)cc2)c1OC (stereo not drawn) | -1 | -3 | -1 | 39* | 1
O=C(C[C@H]1C/C=C\CC[C@H](Cc2ccc(F)cc2)C(=O)O[C@H](c2ccccc2)CNC1=O)N[C@H](CO)Cc1ccccc1 | / | 2 | / | 48* | 0
O=C(Cn1cnc2ccccc2c1=O)NCC(=O)N1CCN(Cc2ccc3c(c2)OCO3)CC1 | -1 | 2 | -2 | 1 | /
CC(=O)c1cccc(NC(=O)Cn2c(=O)oc3cc(S(=O)(=O)N4CCCC4)ccc32)c1 | -3 | -4 | 1 | 33* | 0
O=C(C1CCC(CNc2nc(=S)[nH]c3ccccc23)CC1)N1CCN(c2ccc(F)cc2)CC1 (stereo not drawn) | -1 | 2 | -2 | 37* | 1
Clc1ccc(Sc2cc(N3CCOCC3)nc(-c3ccccc3)n2)cc1 | -1 | 7 | -1 | -3 | /
COc1ccc(NC(=O)CN2C(=O)COc3ccc(S(=O)(=O)N4CCCCC4)cc32)c(OC)c1 | 1 | 1 | -3 | -6 | /
NC(N)=NS(=O)(=O)c1ccc(N/C=C/C(=O)c2ccc(Cl)c(Cl)c2)cc1 | -4 | -4 | -2 | 46* | 4
O=C(CSc1nnc(-c2ccc(O)cc2)n1Cc1ccco1)c1cccs1 | 2 | -4 | 0 | -5 | /
O=C(COC(=O)c1cc(=O)[nH]c2ccccc12)Nc1nc(-c2ccc(F)cc2)cs1 | / | 6 | / | 41* | 2
COc1ccc(C2c3c(ncn(Cc4ccco4)c3=N)Oc3ccc4ccccc4c32)cc1 (stereo not drawn) | -4 | 4 | -1 | 45* | -1
OC1CN=C2CCCc3c2n(c2ccc(Cl)cc32)C1 (stereo not drawn) | -3 | -9 | -2 | -5 | /
CCOc1ccc(OCC)c(NC(=O)c2nnn(CC(=O)Nc3cc(C)cc(C)c3)c2N)c1 | -1 | 4 | -3 | 61* | 8
CCc1cc(=O)oc2cc(OC(C)C(=O)NCCCn3ccnc3)ccc12 (stereo not drawn) | -1 | -3 | 0 | -1 | /
Cc1ccc(S(=O)(=O)c2cn(CC(=O)Nc3ccccc3)c3ccc(F)cc3c2=O)cc1 | -3 | 1 | 1 | 30* | 2
SMILES | IMP-1 inhibitor | m5-HT2A agonist | VIM-2 inh | dFosB act-1 | dFosB act-2
Cc1ccc(-n2c(-c3ccc(Br)cc3)c[n+]3c2CCc2ccc4cccnc4c2-3)cc1 | -3 | 5 | -3 | 26* | ?
O=C(CSc1nnnn1-c1ccccc1)Nc1nsc(-c2ccc(Cl)cc2)n1 | -4 | 6 | -1 | 58* | 2
CC(=O)Nc1ccc(NC(=O)COC(=O)/C=C/c2ccc3c(c2)OCO3)cc1 | / | -4 | / | 4 | /
Cc1c(-c2ccc(OCCN3CCOCC3)cc2)c(=O)oc2ccc3ccccc3c12 | / | 1 | / | / | /
C=CCn1c(SCC(=O)N2CCCC2=O)nc2sc(CC)cc2c1=O | / | 8 | / | -7 | /
O=C(COC(=O)c1cccnc1Nc1ccccc1F)NCc1ccc2c(c1)OCO2 | 0 | -3 | -3 | 55* | 3
Cc1ccc(CCNC(=O)Cn2ncc3c([nH]c4ccccc43)c2=O)cc1 | 0 | 1 | -2 | 6 | /
CCN(CC)c1ccc(S(=O)(=O)N2CCOCC2)cc1NC(=O)CSC(=S)N1CCCC1 | 0 | -2 | -1 | -17 | /
CC(=O)O[C@H]1[C@@H](O)[C@H](O)[C@H](Oc2c(O)c(C)c3c4c2[C@@H](C)CC[C@@H]4[C@@H](C)C[C@@H]3C=C(C)C)O[C@H]1C | / | 1 | / | / | /
Cc1cc(C)cc(N(CC(=O)N2CCCCCC2)S(C)(=O)=O)c1 | -1 | 1 | -3 | -3 | /
Cc1ccc(Nc2nc(N)nc(CSc3nnc(-c4ccncc4)o3)n2)cc1 | -6 | 3 | 0 | 66* | 1
COc1ccc(CNC(=O)CN2C(=O)COc3ccc(S(=O)(=O)N4CCC(C)CC4)cc32)cc1 | -1 | 4 | -7 | -7 | /
O=C(CN1C(=O)S/C(=C\c2ccccc2F)C1=O)NC1C=CS(=O)(=O)C1 (stereo not drawn) | -1 | -2 | -2 | -2 | /
Cc1ccc2sc(N(CCN(C)C)C(=O)c3ccc4ccccc4c3)nc2c1C | 0 | 0 | 0 | 39* | 2
CC(C)(C)OC(=O)N[C@@H](Cc1ccccc1)c1nnc(SCC(=O)c2ccc(Cl)cc2)o1 | -2 | 2 | -1 | 44* | 7
CCCCNS(=O)(=O)c1ccc(NC(=O)C2c3ccccc3Oc3ccccc32)cc1 | -5 | -5 | -2 | 44* | -4
Nc1nonc1-n1nnc(C(=O)N/N=C/c2ccc(F)cc2)c1-c1cccs1 | -1 | -4 | 0 | 55* | -3
COc1cc(OC)cc(C(=O)Nc2nc3ccc(S(C)(=O)=O)cc3s2)c1 | -6 | -1 | -4 | -7 | /
Fc1ccc(C2=Nc3cccc4cccc(c34)N2)cc1 | -2 | 1 | 0 | 13 | /
COc1cc2c(cc1OC)C(C)N(C(=O)c1cc3c(=O)oc4ccc(C)cc4c3s1)CC2 (stereo not drawn) | -4 | 3 | -3 | 41* | 4
O=[N+]([O-])c1ccc(Nc2nc(N/N=C/c3cccc(F)c3)nc(N3CCCC3)n2)cc1 | -2 | -3 | 0 | 120* | 3
CCc1nc2c(OCc3ccc(Cl)cc3Cl)cccn2c1N(C)C(C)=O | / | 0 | / | / | /
Cc1ccc(NC(=O)CSc2nnc(NC(=O)C3CC3)s2)cc1 | -1 | 1 | -2 | 31* | 0
CCN(CC)CCNC(=O)c1ccc(NC(=O)/C=C/c2cc(OC)c(OC)c(OC)c2)cc1 | -4 | -7 | -1 | 52* | -1
O=C(NC1CCCCC1)c1ccc(CNc2nc(=S)[nH]c3ccccc23)cc1 | 0 | 3 | 1 | 19* | 2
CCOc1ccc(-n2nnnc2SCC(=O)Nc2ccc(NC(C)=O)cc2)cc1 | -4 | 0 | -1 | 19* | 4
